pKi: −log10 of the molar value. The source made the active and inactive calls. The calls are words filed in the database; no cut-off is given here.
What was measured:
Mus musculus [1] = experiment: Anticonvulsant activity in CF1 mouse assessed as protection against maximal electroshock-induced seizures at 100 mg/kg, ip after 0.5 hrs; assay type: functional, organism-based; parameters: dose 100 mg/kg
Summary of the method: (§1)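 Mice given compound i.p. at 30, 100 or 300 mg/kg and tested 0.5 or 4 h after dosing. Seizures were induced by maximal electroshock (MES) or subcutaneous metrazole (ScMet). Prevention of seizures counts as protection. Result is recorded as number of animals protected over number tested.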

Mus musculus [2] = experiment: Anticonvulsant activity in CF1 mouse assessed as protection against subcutaneous metrazole-induced seizures at 30 mg/kg, ip after 0.5 hrs; assay type: functional, organism-based; parameters: dose 30 mg/kg; summary of the method: as §1
Mus musculus [3] = experiment: Anticonvulsant activity in CF1 mouse assessed as protection against subcutaneous metrazole-induced seizures at 30 mg/kg, ip after 4 hrs; assay type: functional, organism-based; parameters: dose 30 mg/kg; summary of the method: as §1
Mus musculus [4] = experiment: Anticonvulsant activity in CF1 mouse assessed as protection against maximal electroshock-induced seizures at 300 mg/kg, ip after 0.5 hrs; assay type: functional, organism-based; parameters: dose 300 mg/kg; summary of the method: as §1
Mus musculus [5] = experiment: Anticonvulsant activity in CF1 mouse assessed as protection against subcutaneous metrazole-induced seizures at 100 mg/kg, ip after 4 hrs; assay type: functional, organism-based; parameters: dose 100 mg/kg; summary of the method: as §1
Mus musculus [6] = experiment: Anticonvulsant activity in CF1 mouse assessed as protection against subcutaneous metrazole-induced seizures at 300 mg/kg, ip after 4 hrs; assay type: functional, organism-based; parameters: dose 300 mg/kg; summary of the method: as §1
Mus musculus [7] = experiment: Anticonvulsant activity in CF1 mouse assessed as protection against maximal electroshock-induced seizures at 30 mg/kg, ip after 0.5 hrs; assay type: functional, organism-based; parameters: dose 30 mg/kg; summary of the method: as §1
Mus musculus [8] = experiment: Anticonvulsant activity in CF1 mouse assessed as protection against maximal electroshock-induced seizures at 100 mg/kg, ip after 4 hrs; assay type: functional, organism-based; parameters: dose 100 mg/kg; summary of the method: as §1
Mus musculus [9] = experiment: Anticonvulsant activity in CF1 mouse assessed as protection against subcutaneous metrazole-induced seizures at 100 mg/kg, ip after 0.5 hrs; assay type: functional, organism-based; parameters: dose 100 mg/kg; summary of the method: as §1
Mus musculus [10] = experiment: Anticonvulsant activity in CF1 mouse assessed as protection against subcutaneous metrazole-induced seizures at 300 mg/kg, ip after 0.5 hrs; assay type: functional, organism-based; parameters: dose 300 mg/kg; summary of the method: as §1
Mus musculus [11] = experiment: Anticonvulsant activity in CF1 mouse assessed as protection against maximal electroshock-induced seizures at 30 mg/kg, ip after 4 hrs; assay type: functional, organism-based; parameters: dose 30 mg/kg; summary of the method: as §1
Mus musculus [12] = experiment: Anticonvulsant activity in CF1 mouse assessed as protection against maximal electroshock-induced seizures at 300 mg/kg, ip after 4 hrs; assay type: functional, organism-based; parameters: dose 300 mg/kg; summary of the method: as §1
[13] = target: T1, 5-hydroxytryptamine receptor 1A (Homo sapiens, UniProt P08908); experiment: Displacement of [3H]8-OH-DPAT from human 5HT1A receptor expressed in HEK293 cells after 1 hr; assay type: cell-based
T1 sequence (P08908 whole entry): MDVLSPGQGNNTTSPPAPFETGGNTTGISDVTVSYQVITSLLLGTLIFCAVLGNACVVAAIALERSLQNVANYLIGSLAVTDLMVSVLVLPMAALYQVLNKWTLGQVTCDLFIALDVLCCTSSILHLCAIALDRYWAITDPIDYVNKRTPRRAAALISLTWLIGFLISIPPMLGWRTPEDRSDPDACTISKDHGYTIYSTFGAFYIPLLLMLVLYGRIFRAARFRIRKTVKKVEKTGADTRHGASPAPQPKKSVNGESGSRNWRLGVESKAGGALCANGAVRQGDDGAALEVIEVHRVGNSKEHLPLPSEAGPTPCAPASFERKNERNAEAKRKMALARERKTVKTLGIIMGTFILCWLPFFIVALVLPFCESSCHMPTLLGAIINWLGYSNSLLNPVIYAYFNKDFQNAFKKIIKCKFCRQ

[14] = target: 5-hydroxytryptamine receptor 6 (Homo sapiens, UniProt P50406); experiment: Displacement of [3H]LSD from human 5HT6 receptor expressed in HEK293 cells after 1 hr; assay type: cell-based
[15] = target: 5-hydroxytryptamine receptor 7 (Homo sapiens, UniProt P34969); experiment: Displacement of [3H]5-CT from human 5HT7b receptor expressed in HEK293 cells after 1 hr; assay type: cell-based
[16] = target: T2, Adrenergic receptor alpha-1 (Rattus norvegicus, UniProt P15823+P23944+P43140); experiment: Displacement of [3H]prazosin from alpha1-adrenergic receptor in rat cerebral cortex after 30 mins by scintillation counting; assay type: tissue-based
T2 sequence (P15823 whole entry): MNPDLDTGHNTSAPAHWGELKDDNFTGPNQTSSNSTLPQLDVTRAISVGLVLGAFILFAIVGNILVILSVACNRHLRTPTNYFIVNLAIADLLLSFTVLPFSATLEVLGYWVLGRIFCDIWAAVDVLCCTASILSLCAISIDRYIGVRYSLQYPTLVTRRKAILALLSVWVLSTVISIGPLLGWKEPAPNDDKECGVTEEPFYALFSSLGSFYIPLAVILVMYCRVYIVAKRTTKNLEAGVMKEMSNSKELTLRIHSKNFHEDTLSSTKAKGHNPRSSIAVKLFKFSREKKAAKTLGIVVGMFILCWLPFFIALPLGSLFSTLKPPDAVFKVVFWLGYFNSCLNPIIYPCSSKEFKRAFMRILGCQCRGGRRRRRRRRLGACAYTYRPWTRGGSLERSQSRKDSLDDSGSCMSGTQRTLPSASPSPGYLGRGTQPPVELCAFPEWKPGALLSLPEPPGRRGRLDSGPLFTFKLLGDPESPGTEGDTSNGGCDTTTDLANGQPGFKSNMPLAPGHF
T2 sequence (P23944 whole entry): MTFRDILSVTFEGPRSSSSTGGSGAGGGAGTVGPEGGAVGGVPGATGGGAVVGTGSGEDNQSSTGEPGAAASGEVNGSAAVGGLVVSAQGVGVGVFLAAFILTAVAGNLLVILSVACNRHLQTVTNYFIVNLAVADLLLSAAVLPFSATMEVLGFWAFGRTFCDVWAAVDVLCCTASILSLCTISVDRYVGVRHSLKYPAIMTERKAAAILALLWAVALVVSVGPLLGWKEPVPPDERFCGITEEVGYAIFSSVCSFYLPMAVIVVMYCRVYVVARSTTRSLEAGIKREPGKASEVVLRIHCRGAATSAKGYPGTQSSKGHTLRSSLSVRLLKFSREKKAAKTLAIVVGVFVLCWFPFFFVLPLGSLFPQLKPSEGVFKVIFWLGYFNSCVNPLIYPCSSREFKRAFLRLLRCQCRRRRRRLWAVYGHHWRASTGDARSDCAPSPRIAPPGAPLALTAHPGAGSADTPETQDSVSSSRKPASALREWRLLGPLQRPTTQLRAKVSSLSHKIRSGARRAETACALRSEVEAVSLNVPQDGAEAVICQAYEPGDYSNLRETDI
T2 sequence (P43140 whole entry): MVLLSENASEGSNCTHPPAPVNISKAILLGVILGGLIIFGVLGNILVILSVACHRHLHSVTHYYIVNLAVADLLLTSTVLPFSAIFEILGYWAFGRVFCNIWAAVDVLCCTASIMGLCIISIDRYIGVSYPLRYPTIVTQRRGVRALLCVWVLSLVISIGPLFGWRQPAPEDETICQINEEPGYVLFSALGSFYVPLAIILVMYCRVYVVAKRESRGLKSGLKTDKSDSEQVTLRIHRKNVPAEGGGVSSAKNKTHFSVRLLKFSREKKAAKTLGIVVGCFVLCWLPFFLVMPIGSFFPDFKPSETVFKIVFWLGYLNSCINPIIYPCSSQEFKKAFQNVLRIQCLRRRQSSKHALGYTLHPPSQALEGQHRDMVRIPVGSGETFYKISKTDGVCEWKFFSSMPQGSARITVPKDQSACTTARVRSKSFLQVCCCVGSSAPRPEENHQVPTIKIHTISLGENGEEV
Summary of the method: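 Radioligand binding on rat brain tissue membranes, run in 96-well format. [3H]prazosin was used for α1 (n = 2) and [3H]CGP-12177 for β1 (n = 2). Ki was calculated by the Cheng–Prusoff equation.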

Mus musculus [17] = experiment: Neurotoxicity in CF1 mouse assessed as minimal motor impairment at 300 mg/kg, ip after 4 hrs by rotorod test; assay type: toxicity, organism-based; parameters: dose 300 mg/kg, route intraperitoneal; conditions: in vivo
Summary of the method: (§2)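 Rotarod neurotoxicity screen in mice dosed i.p. at 30, 100 or 300 mg/kg, read 0.5 or 4 h after dosing. The animal must stay on a rod rotating at 6 rpm without falling, measured 3 times within 1 min. A fall counts as minimal motor impairment. Result is recorded as impaired animals over animals used.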

Mus musculus [18] = experiment: Neurotoxicity in CF1 mouse assessed as minimal motor impairment at 100 mg/kg, ip after 4 hrs by rotorod test; assay type: toxicity, organism-based; parameters: dose 100 mg/kg, route intraperitoneal; conditions: in vivo; summary of the method: as §2
Mus musculus [19] = experiment: Neurotoxicity in CF1 mouse assessed as minimal motor impairment at 30 mg/kg, ip after 4 hrs by rotorod test; assay type: toxicity, organism-based; parameters: dose 30 mg/kg, route intraperitoneal; conditions: in vivo; summary of the method: as §2
Mus musculus [20] = experiment: Neurotoxicity in CF1 mouse assessed as minimal motor impairment at 100 mg/kg, ip after 0.5 hrs by rotorod test; assay type: toxicity, organism-based; parameters: dose 100 mg/kg, route intraperitoneal; conditions: in vivo; summary of the method: as §2
Rattus norvegicus [21] = species on record: Rattus norvegicus; experiment: Displacement of [3H]CGP-12177 from beta1-adrenergic receptor in rat cerebral cortex at 50 uM after 60 mins by scintillation counting; assay type: tissue-based
Mus musculus [22] = experiment: Neurotoxicity in CF1 mouse assessed as minimal motor impairment at 30 mg/kg, ip after 0.5 hrs by rotorod test; assay type: toxicity, organism-based; parameters: dose 30 mg/kg, route intraperitoneal; conditions: in vivo; summary of the method: as §2
Rattus norvegicus [23] = experiment: Neurotoxicity in Sprague-Dawley rat assessed as minimal motor impairment at 30 mg/kg, po after 1 hr by rotorod test; conditions: in vivo
Mus musculus [24] = experiment: Neurotoxicity in CF1 mouse assessed as minimal motor impairment at 300 mg/kg, ip after 0.5 hrs by rotorod test; assay type: toxicity, organism-based; parameters: dose 300 mg/kg, route intraperitoneal; conditions: in vivo; summary of the method: as §2
Rattus norvegicus [25] = experiment: Neurotoxicity in Sprague-Dawley rat assessed as minimal motor impairment at 30 mg/kg, po after 4 hrs by rotorod test; conditions: in vivo
Rattus norvegicus [26] = experiment: Neurotoxicity in Sprague-Dawley rat assessed as minimal motor impairment at 30 mg/kg, po after 0.25 hrs by rotorod test; conditions: in vivo
Rattus norvegicus [27] = experiment: Neurotoxicity in Sprague-Dawley rat assessed as minimal motor impairment at 30 mg/kg, po after 2 hrs by rotorod test; conditions: in vivo
Rattus norvegicus [28] = experiment: Neurotoxicity in Sprague-Dawley rat assessed as minimal motor impairment at 30 mg/kg, po after 0.5 hrs by rotorod test; conditions: in vivo
Rattus norvegicus [29] = experiment: Anticonvulsant activity in Sprague-Dawley rat assessed as protection against maximal electroshock-induced seizures at 30 mg/kg, po after 0.25 hrs; assay type: functional, organism-based; parameters: dose 30 mg/kg
Summary of the method: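 Rats dosed orally at 30 mg/kg and tested in MES at several time points after dosing. Protection means seizures were prevented. Result is recorded as number of animals protected over number tested.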

Sequence of 5-hydroxytryptamine receptor 7 (P34969 whole entry): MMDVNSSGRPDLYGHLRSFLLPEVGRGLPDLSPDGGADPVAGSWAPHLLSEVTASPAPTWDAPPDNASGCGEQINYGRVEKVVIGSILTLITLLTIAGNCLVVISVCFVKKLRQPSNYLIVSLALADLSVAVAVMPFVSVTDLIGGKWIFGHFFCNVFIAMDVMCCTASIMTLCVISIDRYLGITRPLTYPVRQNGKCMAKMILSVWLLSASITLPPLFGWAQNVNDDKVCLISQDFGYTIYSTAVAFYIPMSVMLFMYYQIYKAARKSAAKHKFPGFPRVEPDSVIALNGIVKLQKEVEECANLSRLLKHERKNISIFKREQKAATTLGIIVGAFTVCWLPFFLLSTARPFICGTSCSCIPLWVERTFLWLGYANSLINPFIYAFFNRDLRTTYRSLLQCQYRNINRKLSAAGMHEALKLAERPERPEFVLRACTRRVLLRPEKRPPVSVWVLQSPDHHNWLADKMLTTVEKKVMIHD
Sequence of 5-hydroxytryptamine receptor 6 (P50406 whole entry): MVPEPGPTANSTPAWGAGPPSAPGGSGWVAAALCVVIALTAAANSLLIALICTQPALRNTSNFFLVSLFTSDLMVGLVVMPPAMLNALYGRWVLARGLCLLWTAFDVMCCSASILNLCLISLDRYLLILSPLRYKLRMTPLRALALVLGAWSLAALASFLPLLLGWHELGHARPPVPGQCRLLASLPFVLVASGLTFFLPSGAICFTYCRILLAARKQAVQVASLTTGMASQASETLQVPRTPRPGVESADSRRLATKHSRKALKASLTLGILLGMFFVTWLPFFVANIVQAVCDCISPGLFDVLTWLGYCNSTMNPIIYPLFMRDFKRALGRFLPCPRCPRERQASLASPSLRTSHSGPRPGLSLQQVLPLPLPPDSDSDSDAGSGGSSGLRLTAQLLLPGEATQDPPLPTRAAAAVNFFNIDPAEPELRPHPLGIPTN

| SMILES | Activity (Mus musculus [1]) | Activity (Mus musculus [2]) | Activity (Mus musculus [3]) | Activity (Mus musculus [4]) | Activity (Mus musculus [5]) | Activity (Mus musculus [6]) | Activity (Mus musculus [7]) | Activity (Mus musculus [8]) | Activity (Mus musculus [9]) | Activity (Mus musculus [10]) | Activity (Mus musculus [11]) | Activity (Mus musculus [12]) | pKi [13] | pKi [14] | pKi [15] | Ki [16] | Activity (Mus musculus [18]) | Activity (Mus musculus [19]) | inhibition (Rattus norvegicus [21]) | Activity (Mus musculus [22]) | further results |
| --- | --- | --- | --- | --- | --- | --- | --- | --- | --- | --- | --- | --- | --- | --- | --- | --- | --- | --- | --- | --- | --- |
| COc1ccc2c(=O)c3cc(CN4CCN(c5ccccc5OC)CC4)ccc3oc2c1 | inactive | inactive | inactive | inactive | inactive | inactive | inactive | inactive | inactive | inactive | inactive | inactive | – | – | – | – | – | – | – | – | – |
| COc1ccc2c(=O)c3cc(CN4CCN(C)CC4)ccc3oc2c1.Cl.Cl | – | – | – | – | – | – | – | – | – | – | – | – | 4.80 | 4.72 | 4.77 | 0.49 µM | – | – | – | – | – |
| COc1ccc2c(=O)c3cccc(CN4CCN(c5ccccc5OC)CC4)c3oc2c1.Cl | inactive | inactive | inactive | inactive | inactive | inactive | inactive | inactive | inactive | inactive | inactive | inactive | 7.62 | 5.03 | 6.71 | 0.17 µM | Non-toxic | Non-toxic | inactive | Non-toxic | Activity (Mus musculus [17]): Non-toxic; Activity (Mus musculus [20]): Non-toxic |
| COc1ccc2c(=O)c3cc(CN4CCN(C)CC4)ccc3oc2c1 | – | – | – | – | – | – | – | – | – | – | – | – | – | – | – | – | Non-toxic | Non-toxic | – | Non-toxic | Activity (Rattus norvegicus [23]): Non-toxic; Activity (Mus musculus [24]): Toxic; Activity (Rattus norvegicus [25]): Non-toxic; Activity (Rattus norvegicus [26]): Non-toxic; Activity (Rattus norvegicus [27]): Non-toxic; Activity (Rattus norvegicus [28]): Non-toxic |
| COc1ccc2c(=O)c3cc(CN4CCN(Cc5ccccc5)CC4)ccc3oc2c1 | inactive | inactive | inactive | inactive | inactive | inactive | inactive | – | inactive | inactive | inactive | Active | – | – | – | – | – | – | inactive | – | Activity (Rattus norvegicus [29]): inactive |

— ChEMBL document CHEMBL2401625, “Synthesis and evaluation of pharmacological properties of some new xanthone derivatives with piperazine moiety” (Bioorg Med Chem Lett, 2013)
